Sampled rows, rich in hits. Any-hit rate of the full collection: about 4.3%.
Hep lipid drop = inhibitors of hepatocyte lipid droplet formation, primary screen, imaging, high-throughput imaging, BODIPY stain. AML12 mouse hepatocytes, oleate lipid droplets. inhibition, % at 6.5 µM. 0.4% of 240,000 active. AID 1656, 2009;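 active = lipid droplet intensity inhibited by at least 50%, with more than 500 cells counted; inconclusive = wells with under 300 cells, treated as cytotoxic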
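Test system: AML12 hepatocytes (mouse); reagent: oleate loading, 100 µM; dosing: one dose, 6.5 µM compound; incubation: overnight exposure; signal: fluorescence imaging, 20x objective, two fields per well; read-out basis: % inhibition of corrected integrated BODIPY droplet signal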
AHR act = AHR activators, primary screen, cell-based, luminescence, luciferase reporter, human | Aryl hydrocarbon receptor (Homo sapiens), P35869 | AHR-responsive luciferase reporter cells | activation, % at 5 µM | 2.5% of 320,000 active | AID 2796, 2010; in the data active = activation above about 47%;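 also: 0% = vehicle wells and 100% = reference agonist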
Target sequence (P35869 whole entry, looked up): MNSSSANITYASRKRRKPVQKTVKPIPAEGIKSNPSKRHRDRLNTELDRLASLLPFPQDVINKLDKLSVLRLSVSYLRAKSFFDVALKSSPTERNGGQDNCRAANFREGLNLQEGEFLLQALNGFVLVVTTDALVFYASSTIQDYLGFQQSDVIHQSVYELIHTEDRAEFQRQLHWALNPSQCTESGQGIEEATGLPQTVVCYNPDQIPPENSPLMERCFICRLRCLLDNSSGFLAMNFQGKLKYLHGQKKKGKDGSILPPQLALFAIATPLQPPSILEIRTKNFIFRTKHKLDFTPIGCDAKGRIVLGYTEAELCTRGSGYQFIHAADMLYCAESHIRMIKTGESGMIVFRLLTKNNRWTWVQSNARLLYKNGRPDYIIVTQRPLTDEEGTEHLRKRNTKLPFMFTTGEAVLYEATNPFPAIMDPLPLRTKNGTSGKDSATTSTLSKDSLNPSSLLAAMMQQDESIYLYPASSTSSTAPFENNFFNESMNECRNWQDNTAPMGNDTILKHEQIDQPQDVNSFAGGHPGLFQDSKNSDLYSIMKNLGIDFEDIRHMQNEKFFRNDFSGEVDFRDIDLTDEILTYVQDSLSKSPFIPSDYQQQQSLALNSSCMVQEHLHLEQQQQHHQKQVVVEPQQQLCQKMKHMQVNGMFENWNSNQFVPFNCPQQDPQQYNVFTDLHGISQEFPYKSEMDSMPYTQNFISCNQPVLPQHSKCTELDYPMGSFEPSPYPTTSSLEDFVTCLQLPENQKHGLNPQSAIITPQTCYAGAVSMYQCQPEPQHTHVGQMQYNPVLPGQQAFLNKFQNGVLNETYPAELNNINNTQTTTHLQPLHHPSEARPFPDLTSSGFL
SR-BI uptake up = activators of SR-BI mediated DiI-HDL uptake, primary screen, ldlA[mSR-BI] CHO cells, DiI fluorescence; 3 h; 100 = double the neutral-control signal; activation, % at 12.5 µM; 0.096% of 320,000 active;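 active = mean replicate activation of at least 60% and every replicate at or above 60%; inconclusive = mean or all-replicate condition met, but not both; inactive = mean below 60% and not all replicates reaching 60%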;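 also: 0% = median plate neutral-control signal and 100% = twice that signal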
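Test system: SR-BI-overexpressing, LDLR-lacking CHO cells. Measured by: DiI fluorescence, bottom read. Medium: Ham's F12 with 0.5% BSA, HEPES 25 mM, pH 7.4. Timing: 3 h uptake period with compound, 37 °C.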
SR-BI DiI inh = inhibitors of SR-BI mediated HDL lipid uptake, primary screen, ldlA[mSR-BI] cells, fluorescence, single point | Scavenger receptor class B member 1 (Mus musculus), Q61009 | ldlA[mSR-BI] CHO cells, DiI-HDL uptake fluorescence, 3 h | inhibition, % at 12.5 µM | 0.96% of 320,000 active;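 active = mean replicate inhibition of at least 70% and a set share of replicates each scoring 70 or more; inconclusive = meets just one of the two criteria; inactive = fails both criteria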;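 also: 0% = median of neutral control wells and 100% = median of positive control wells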
Yeast superoxide = reduction of superoxide in aged yeast, primary screen, HTS | S. cerevisiae aged cells, superoxide DHE fluorescence; hits give low values | 0.18% of 330,000 active | superoxide response (% of plate mean), % at 10 µM;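 active = superoxide response under a set limit, about three screen SD below normal, cut at about 65% in these data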;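 also: yeast aged for seven days with compound at 30 °C before DHE staining; 100% = average MFI of all compound-treated wells on the plate with controls excluded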
SMARCA2 act = SMARCA2 (BRM) function activators, primary screen, cell-based, luminescence, high throughput; activation, % at 9.1 µM; AID 652017, 2013; MG213 cells, MMTV-luciferase reporter, dexamethasone, overnight; 1% of 370,000 active; in the data active = activation above about 7.8%;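 also: 0% = vehicle wells and 100% = reference activator wells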
Lipid drop inh = hepatocyte lipid droplet accumulation inhibitors, confirmation, imaging, AML12 mouse hepatocytes, single concentration, high-content; shares compounds with Hep lipid drop; BODIPY lipid droplet imaging; droplets induced with 100 µM oleic acid; inhibition, % at 5.2 µM; 65% of 870 active;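 active = inhibition of lipid droplet metric at least 50%, with more than 300 cells in each of four replicates; inconclusive = wells under 300 cells, flagged as toxic or low count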;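 also: plate controls were DMSO with oleic acid for no effect and 5 µM Triacsin-C for full effect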
AML12 tox img = AML12 hepatocyte cytotoxicity, counter-screen for hepatic lipid droplet formation project, imaging, DAPI nuclear morphology imaging. shares compounds with Hep lipid drop. AML12 mouse hepatocytes; hits give high values; cells fed 100 µM oleate overnight. z-score at 5 µM. 3% of 870 active. AID 463200, 2010; in the data active = z-score above about 6.3;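 also: compound exposure lasted overnight at 37 °C before fixation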
Numbers without * were called inactive; ? = inconclusive; . = no result given.

SMILES | Hep lipid drop | AHR act | SR-BI uptake up | SR-BI DiI inh | Yeast superoxide | SMARCA2 act | others
Cc1cc(N2CCNC[C@H]2C)ccc1N1CC[C@H](O)C1 | . | . | . | . | . | 1.8
Brc1ccc2c(c1)-n1nncc1CNC2 | . | . | . | . | . | 2.3
COc1ccc2c(c1O)-c1c(OC)c(OC)cc3c1[C@H](C2)N(C)CC3 | . | 2.7 | 2.0 | -2.0 | 101.4 | 1.4
CCS(=O)(=O)Nc1cccc(C(=C2CCCCC2)c2cnc[nH]2)c1 | . | 57.9* | -0.8 | 0.8 | 99.7 | -1.7
Cc1cccc(C(=O)NC(Oc2ccccc2)C(Cl)(Cl)Cl)c1 (stereo unspecified) | . | 50.2* | -34.0 | 34.0 | 112.4 | -3.5
CCOC(=O)c1c(C)n(Cc2ccco2)c2ccc(OC)cc12 | . | 7.8 | 11.1 | -11.1 | 97.3 | -2.4
C[C@H]1CCC/C=C/C2C[C@H](O)CC2[C@H](O)/C=C/C(=O)O1 (stereo partly specified) | ? | -9.6 | 8.0 | -8.0 | 91.9 | .
O=C(CN1C(=O)[C@@H](Cc2ccc(O)cc2)N=C(c2ccccc2)c2ccccc21)NC1CCCCC1 | . | . | . | . | . | -3.5
CN1c2ccc(Br)cc2[C@@H]2NCC[C@@H]2[C@@H]1CO | . | . | . | . | . | -0.1
CC(=O)C1=C(C)OC2=C(C(=O)CCC2)[C@@]12C(=O)N(C)c1ccccc12 | . | . | . | . | . | -2.3
CC(C)C[C@H]1N=C(c2ccccc2)c2ccccc2N(CC(=O)NC(C)(C)C)C1=O | . | . | . | . | . | -4.0
CC(=O)c1ccc2c(c1)C1C(Cl)C(Sc3ccccc3[N+](=O)[O-])CC1C(c1ccccc1[N+](=O)[O-])N2 (stereo unspecified) | -17.6 | 7.3 | -73.1 | 73.1* | 112.2 | -2.7
N=C1c2ccccc2CN1NC(=O)C1CC1 | -1.4 | 2.7 | 66.0* | -66.0 | 96.5 | -1.8
CCOC(=O)c1c(C)n(Cc2ccco2)c2c1cc(O)c1ccccc12 | -16.4 | 51.3* | -31.2 | 31.2 | 81.3 | 0.1
Cc1cccc(NP(=O)(Oc2ccccc2)Oc2ccccc2)c1C | -33.4 | -0.3 | -76.5 | 76.5* | 121.2 | 2.6
COc1ccc2c(c1)CC1(CN2C)C(=O)NC(=O)N(c2ccc(C)cc2)C1=O (stereo unspecified) | 15.5 | 52.1* | 21.9 | -21.9 | 101.5 | 2.4
CCCN1CCc2cccc3c2[C@H]1Cc1ccc(O)c(O)c1-3 | . | 0.7 | -23.0 | 23.0 | 33.0* | .
CC(C)(C)c1ccc(O)c(N=Cc2c(O)ccc3ccccc23)c1 | 1.4 | 64.4* | -113.4 | 113.3* | 105.2 | -3.3
Clc1ccc(-c2nc3ccc(Cl)cn3c2CN2CCOCC2)cc1 | -1.6 | 62.1* | -26.6 | 26.6 | 97.8 | 1.8
Cc1cc(OCC(=O)NCc2ccncc2)c2c3c(c(=O)oc2c1)CCCC3 | -17.7 | 63.6* | -2.5 | 2.5 | 92.6 | -3.3
CC1CCC/C=C/C2CC(O)CC2C(O)/C=C/C(=O)O1 (stereo unspecified) | 109.7* | -3.1 | . | . | 106.9 | -8.8 | Lipid drop inh=114.2*;AML12 tox img=16.8*
CCN1CCN(C(=O)COc2ccc(S(=O)(=O)NC(C)C)cc2)CC1 | -6.5 | -0.6 | 25.2 | -25.2 | 90.5 | -5.0
COC(=O)C1CN(C#N)N(c2ccc(Cl)cc2)C12c1ccccc1-c1ccccc12 (stereo unspecified) | 131.4* | 7.0 | -127.4 | 127.4* | 97.7 | . | Lipid drop inh=?;AML12 tox img=35.6*
CCN(CC)c1ccc(N=Cc2c(O)n(CCc3ccc(OC)c(OC)c3)c(=O)[nH]c2=O)cc1 | 2.1 | 0.4 | -48.8 | 48.8 | 96.3 | 2.7
Nc1c2c(nc3sc4c(c13)CCCC4)CCCCC2 | -0.9 | 57.9* | -48.7 | 48.6 | 102.7 | 4.4
SMILES | Hep lipid drop | AHR act | SR-BI uptake up | SR-BI DiI inh | Yeast superoxide | SMARCA2 act | others
Cc1cc(OC(C)C(=O)NCc2ccncc2)c2c3c(c(=O)oc2c1)CCCC3 (stereo unspecified) | -9.4 | 13.1 | 3.2 | -3.2 | 119.0 | -0.2
CC(C)(C)NC(=O)C1CN=C(c2ccccc2)c2cc(Cl)ccc2N1C(=O)C1CCC1 (stereo unspecified) | . | . | . | . | . | -3.5
CC/C(CC(c1ccccc1)c1c(O)c2ccccc2oc1=O)=N\NC(N)=S (stereo unspecified) | -2.8 | 0.9 | -80.4 | 80.4* | 113.9 | -4.4
O=C(NCCN1CCC2(CC1)C(=O)NCN2c1ccccc1)c1ccc(Cl)cc1 | . | . | . | . | . | 6.0
C=CCN(CC#CCO)Cc1ccc(OC)cc1OC | . | . | . | . | . | -2.8
N=C1c2ccccc2CN1NC(=O)c1ccc(Cl)cc1 | . | 2.8 | 22.7 | -22.7 | 90.9 | 0.3
CCN(CC)c1ccc(N=Cc2c(O)n(-c3cc(OC)ccc3OC)c(=O)[nH]c2=O)cc1 | 39.6 | 12.9 | -90.9 | 91.0* | 89.5 | -1.0
COc1ccc([C@@H]2C[C@H]3[C@@H](CN2)CON3C)cc1 | . | . | . | . | . | 0.7
CCN1CCN(C(=O)COc2ccc3oc4c(c3c2)CCCC4)CC1 | . | 1.9 | -71.9 | 71.9* | 103.0 | -3.7
COc1ccc2c(c1)CC1(CN2C)C(=O)NC(=O)N(c2ccc(F)cc2)C1=O (stereo unspecified) | . | 72.3* | 1.8 | -1.8 | 88.6 | -0.9
O=C(N/N=C/c1c(O)n(C2CC2)c(=S)[nH]c1=O)c1ccccc1O | 16.9 | 13.2 | -92.3 | 92.3* | 112.2 | 6.5
Cc1ccccc1-n1c(O)c(/C=N/NC(=O)c2ccccc2O)c(=O)[nH]c1=S | -0.4 | 11.8 | -109.1 | 109.1* | 103.7 | -1.4
CC(=O)c1ccc2c(c1)C1C(Cl)C(Sc3ccccc3[N+](=O)[O-])CC1C(c1ccccc1)N2 (stereo unspecified) | 1.2 | 5.5 | -35.4 | 35.4 | 95.0 | 3.3
CN(C)C(=O)Oc1ccc(Br)cc1C(=O)Nc1ccc(F)c(Cl)c1 | -16.8 | 66.9* | 6.1 | -6.1 | 94.4 | -0.6
COc1cccc(-c2ccc3c(c2)C2c4cnnn4-c4ccccc4C(=O)N2CC3)c1 (stereo unspecified) | . | . | . | . | . | 0.2

Screens: PubChem, several laboratories
